From ChEMBL document CHEMBL4706532, “New Seco-DSP derivatives as potent chemosensitizers” (Eur J Med Chem, 2020)
The source made the active and inactive calls. The calls are words filed in the database; no cut-off is given here.

Key:
[1] = Reversal of multidrug resistance activity in P-gp overexpressing human KB-VIN cells assessed as potentiation of VCR-induced cytotoxicity by measuring reversal ratio at 10 uM incubated for 48 hrs in presence of VCR by MTT assay; assay type: functional
Method in brief: (§1)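 Resistant cells were plated at 3~5 × 10^3 per well, given 24 h, then co-treated with test compound plus a range of anticancer drug concentrations (PTX for A2780/T, VCR for KB-VIN, cisplatin for A2780/CDDP) or DMSO for 48 h. Read-out was by MTT, 4 h at 37 °C, with absorbance at 490 nm. Reversal ratio = IC50 (drug alone) / IC50 (drug with compound).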

[2] = organism: Homo sapiens; assay: Stimulation of human membrane P-gp ATPase activity at 0.5 mM using MgATP as substrate preincubated with enzyme for 5 mins followed by substrate addition and measured after 120 mins by ADP-Glo luminescence assay relative to control; assay type: cell membranes; conditions: time 125.0 min
Method in brief: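 Reactions were started with 10 μL of 25 mM MgATP and run 120 min at 37 °C. ATP detection reagent was then added, and luminescence was read after about 20 min at room temperature (P-gp-Glo). Results are mean ± SD of three independent experiments.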

[3] = test system: A2780T; assay: Inhibition of P-gp mediated multidrug resistance activity in human A2780T cells assessed as increase in intracellular DOX accumulation at 10 uM incubated for 4 hrs in presence of doxorubicin by flow cytometry; assay type: cell-based
Method in brief: (§2)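 A2780/T cells were seeded at about 5×10^5 per well and left 24 h. […] Cells were washed three times with ice-cold PBS and resuspended in cold PBS. DOX autofluorescence was measured by flow cytometry and by fluorescence/confocal microscopy. Data are given as mean ± SD.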

[4] = test system: A2780/Taxol; assay: Decrease in P-gp expression in human A2780T cells at 10 uM incubated for 48 hrs by western blot analysis; assay type: functional, cell-based
Method in brief: (§3)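 A2780/T cells (about 5×10^5 per well) were allowed 24 h, then treated with compound at 10 µM for 48 h at 37 °C. Cells were lysed in RIPA buffer with 1 mM PMSF. Lysates (20 µg protein) were run on 12% SDS-PAGE and transferred to PVDF. Blots were blocked in 3% BSA and probed overnight at 4 °C with anti-P-gp or GAPDH antibody (1:1000), then with HRP secondary (1:10000) for 1 h. Detection was by ECL with densitometry.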

[5] = Reversal of multidrug resistance activity in P-gp overexpressing human A2780T cells assessed as potentiation of PTX-induced cytotoxicity by measuring reversal ratio at 10 uM incubated for 48 hrs in presence of paclitaxel by MTT assay; assay type: functional, A2780/Taxol; method in brief: as §1
[6] = test system: HUVEC; assay: Cytotoxicity against human HUVEC cells assessed as reduction in cell viability at 10 uM incubated for 48 hrs by MTT assay; assay type: cell-based
Method in brief: (§4)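 Cells plated at 3~5 × 10^3 per well and allowed 24 h before exposure to compound or DMSO (negative control) for 48 h. MTT was added for 4 h, formazan dissolved in DMSO and absorbance read at 490 nm. Inhibition was calculated relative to DMSO and blank.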

[7] = Reversal of multidrug resistance activity in P-gp overexpressing human A2780T cells assessed as potentiation of PTX-induced cytotoxicity by measuring reversal ratio at 200 nM incubated for 48 hrs in presence of paclitaxel by MTT assay
[8] = Reversal of multidrug resistance activity in P-gp overexpressing human A2780T cells assessed as potentiation of PTX-induced cytotoxicity by measuring reversal ratio at 1 uM incubated for 48 hrs in presence of paclitaxel by MTT assay; assay type: functional, A2780/Taxol; method in brief: as §1
[9] = Cytotoxicity against human KB-VIN cells assessed as reduction in cell viability at 10 uM incubated for 48 hrs by MTT assay; assay type: cell-based
Method in brief: as §4, with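 “h. A2780/T and KB-VIN were grown in DMEM/F12 with 10% FBS, and HUVEC, HOSEC and T29 in RPMI-1640 with 10% FBS, all at 37 °C under 5% CO₂.” for “h.”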

[10] = test system: A2780/Taxol; assay: Cytotoxicity against human A2780T cells assessed as reduction in cell viability at 10 uM incubated for 48 hrs by MTT assay; assay type: cell-based
Method in brief: as §4, with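 “h. A2780/T and KB-VIN were grown in DMEM/F12 with 10% FBS, and HUVEC, HOSEC and T29 in RPMI-1640 with 10% FBS, all at 37 °C under 5% CO₂.” for “h.”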

[11] = test system: A2780/Taxol; assay: Increase in P-gp expression in human A2780T cells at 10 uM incubated for 48 hrs by western blot analysis; assay type: functional, cell-based; method in brief: as §3
[12] = Cytotoxicity against human HOSEC cells assessed as reduction in cell viability at 10 uM incubated for 48 hrs by MTT assay; assay type: cell-based; conditions: hose
Method in brief: as §4, with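 “h. A2780/T and KB-VIN were grown in DMEM/F12 with 10% FBS, and HUVEC, HOSEC and T29 in RPMI-1640 with 10% FBS, all at 37 °C under 5% CO₂.” for “h.”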

[13] = test system: A2780T; assay: Inhibition of P-gp mediated multidrug resistance activity in human A2780T cells assessed as increase in intracellular DOX accumulation at 10 uM incubated for 4 hrs in presence of doxorubicin by fluorescence microsocopy; assay type: cell-based; method in brief: as §2
[14] = Reversal of multidrug resistance activity in human A2780/CDDP cells assessed as potentiation of CDDP-induced cytotoxicity by measuring reversal ratio at 10 uM incubated for 48 hrs in presence of CDDP by MTT assay; assay type: functional; method in brief: as §1
[15] = Cytotoxicity against human T29 cells assessed as reduction in cell viability at 10 uM incubated for 48 hrs by MTT assay; assay type: cell-based; conditions: t29, 48 h
Method in brief: as §4, with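 “h. A2780/T and KB-VIN were grown in DMEM/F12 with 10% FBS, and HUVEC, HOSEC and T29 in RPMI-1640 with 10% FBS, all at 37 °C under 5% CO₂.” for “h.”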

| SMILES | fold change (FC) [2] | Ratio [1] | inhibition [3] | inhibition [4] | Ratio [5] | Activity [6] | Ratio [7] | Ratio [8] | Activity [9] | Activity [10] | Activity [11] | Activity [12] | inhibition [13] | Ratio [14] | Activity [15] |
| --- | --- | --- | --- | --- | --- | --- | --- | --- | --- | --- | --- | --- | --- | --- | --- |
| CCOc1ccc2c(=O)cc(CC)oc2c1COC(=O)/C=C/c1ccc(OC)cc1 | 1.2 | 299 | Active | inactive | >1471 | Non-Toxic | 1.05 | 128 | Non-Toxic | Toxic | inactive | Non-Toxic | Active | 0.88 | Non-Toxic |
| COc1ccc(CCN(C)CCCC(C#N)(c2ccc(OC)c(OC)c2)C(C)C)cc1OC (configuration not stated) | 1.8 |  | Active |  |  |  |  |  |  |  |  |  | Active |  |  |
| CCOc1ccc2c(=O)cc(CC)oc2c1COC(=O)/C=C/c1ccccc1 | 1.2 | 633 | Active | inactive | 503 | Non-Toxic | 1.05 | 4.24 | Non-Toxic | Non-Toxic | inactive | Non-Toxic | Active | 0.92 | Non-Toxic |

More lines, main results first:

| fold change (FC) [2] | SMILES | Ratio [1] | inhibition [3] | inhibition [4] | Ratio [5] | Activity [6] | Ratio [7] | Ratio [8] | Activity [9] | Activity [10] | Activity [11] | Activity [12] | inhibition [13] | Ratio [14] | Activity [15] |
| --- | --- | --- | --- | --- | --- | --- | --- | --- | --- | --- | --- | --- | --- | --- | --- |
| 1.2 | CCOc1ccc2c(=O)cc(CC)oc2c1COC(=O)Cc1cc(OC)c(OC)c(OC)c1 | 628 | Active | inactive | 677 | Non-Toxic | 1.05 | 4.13 | Non-Toxic | Non-Toxic | inactive | Non-Toxic | Active | 0.97 | Non-Toxic |
| 1.2 | CCc1cc(=O)c2ccc(OC(C)C)c(COC(=O)Cc3cc(OC)c(OC)c(OC)c3)c2o1 | 604 | Active | inactive | 576 | Non-Toxic | 1.05 | 3.97 | Non-Toxic | Non-Toxic | inactive | Non-Toxic | Active |  | Non-Toxic |
